From ChEMBL document CHEMBL2176984, “Target Selectivity of FimH Antagonists” (J Med Chem, 2012)
Active and inactive are the calls of the source. The calls are words filed in the database; no cut-off is given here.

Experiments:
[1] = target: Mannose-binding protein C (Homo sapiens) (UniProt P11226); experiment: Displacement of biotinylated-TM PAA from human MBP at 1 mM after 3 hrs by colorimetry
Method in brief: (§1)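 Proteins were coated overnight at 4 °C in 20 mM HEPES pH 7.4, 150 mM NaCl and 10 mM CaCl2, then blocked with 3% BSA for 2 h at 4 °C. FimH was a CRD-thrombin-6His construct expressed in E. coli HM125; DC-SIGN and DC-SIGNR were CRD-Fc chimeras made in stably transfected CHO-K1. Compound at 1 mM final was co-added with streptavidin-HRP-coupled TM-PAA, incubated 3 h at 25 °C and 350 rpm, then read by ABTS OD 415 nm. No-antagonist signal was set to 100% and no-polymer background to 0%.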

[2] = target: T1, C-type lectin domain family 6 member A (Homo sapiens) (UniProt Q6EIG7); experiment: Displacement of biotinylated-TM PAA from human Dectin-2 at 1 mM after 3 hrs by colorimetry; method in brief: as §1
T1 sequence (whole entry): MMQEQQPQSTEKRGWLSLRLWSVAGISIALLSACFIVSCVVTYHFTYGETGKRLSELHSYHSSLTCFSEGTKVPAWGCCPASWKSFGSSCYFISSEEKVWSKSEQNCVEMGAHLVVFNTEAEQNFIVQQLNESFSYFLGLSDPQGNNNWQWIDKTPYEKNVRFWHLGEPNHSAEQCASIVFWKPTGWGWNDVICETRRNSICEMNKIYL

[3] = target: T2, Pulmonary surfactant-associated protein D (Homo sapiens) (UniProt P35247); experiment: Displacement of biotinylated-TM PAA from human SP-D at 1 mM after 3 hrs by colorimetry; method in brief: as §1
T2 sequence (whole entry): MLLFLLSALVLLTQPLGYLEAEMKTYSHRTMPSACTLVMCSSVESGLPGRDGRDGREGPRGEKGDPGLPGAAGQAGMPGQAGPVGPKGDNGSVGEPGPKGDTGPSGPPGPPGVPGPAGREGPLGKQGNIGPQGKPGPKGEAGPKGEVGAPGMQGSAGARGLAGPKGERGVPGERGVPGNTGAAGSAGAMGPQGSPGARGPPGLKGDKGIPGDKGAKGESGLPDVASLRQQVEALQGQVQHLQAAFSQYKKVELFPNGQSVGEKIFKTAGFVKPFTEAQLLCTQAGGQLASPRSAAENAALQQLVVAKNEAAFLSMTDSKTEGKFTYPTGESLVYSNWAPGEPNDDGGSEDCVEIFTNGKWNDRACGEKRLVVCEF

[4] = target: T3, C-type lectin domain family 4 member C (Homo sapiens) (UniProt Q8WTT0); experiment: Displacement of biotinylated-TM PAA from human DLEC at 1 mM after 3 hrs by colorimetry; method in brief: as §1
T3 sequence (whole entry): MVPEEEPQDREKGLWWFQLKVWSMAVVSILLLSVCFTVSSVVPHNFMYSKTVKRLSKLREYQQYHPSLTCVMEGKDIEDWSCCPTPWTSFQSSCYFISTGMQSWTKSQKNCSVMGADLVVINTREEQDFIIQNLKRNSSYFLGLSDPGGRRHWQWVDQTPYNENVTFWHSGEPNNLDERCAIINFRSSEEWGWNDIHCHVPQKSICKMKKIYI

[5] = target: T4, CD209 antigen (Homo sapiens) (UniProt Q9NNX6); experiment: Displacement of biotinylated-TM PAA from human DC-SIGN at 1 mM after 3 hrs by colorimetry; method in brief: as §1
T4 sequence (whole entry): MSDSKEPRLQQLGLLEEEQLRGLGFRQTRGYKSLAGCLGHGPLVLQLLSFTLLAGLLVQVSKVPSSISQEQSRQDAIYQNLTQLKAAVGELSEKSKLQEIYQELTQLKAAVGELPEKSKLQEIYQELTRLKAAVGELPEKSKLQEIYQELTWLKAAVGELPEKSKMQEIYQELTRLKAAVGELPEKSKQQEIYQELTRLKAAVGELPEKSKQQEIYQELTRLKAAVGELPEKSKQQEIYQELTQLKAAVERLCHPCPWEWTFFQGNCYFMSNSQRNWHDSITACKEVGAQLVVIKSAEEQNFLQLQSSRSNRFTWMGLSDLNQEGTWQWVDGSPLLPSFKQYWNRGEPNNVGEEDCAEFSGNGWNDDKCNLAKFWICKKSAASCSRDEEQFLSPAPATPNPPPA

[6] = target: T5, C-type lectin domain family 4 member M (Homo sapiens) (UniProt Q9H2X3); experiment: Displacement of biotinylated-TM PAA from human DC-SIGNR at 1 mM after 3 hrs by colorimetry; method in brief: as §1
T5 sequence (whole entry): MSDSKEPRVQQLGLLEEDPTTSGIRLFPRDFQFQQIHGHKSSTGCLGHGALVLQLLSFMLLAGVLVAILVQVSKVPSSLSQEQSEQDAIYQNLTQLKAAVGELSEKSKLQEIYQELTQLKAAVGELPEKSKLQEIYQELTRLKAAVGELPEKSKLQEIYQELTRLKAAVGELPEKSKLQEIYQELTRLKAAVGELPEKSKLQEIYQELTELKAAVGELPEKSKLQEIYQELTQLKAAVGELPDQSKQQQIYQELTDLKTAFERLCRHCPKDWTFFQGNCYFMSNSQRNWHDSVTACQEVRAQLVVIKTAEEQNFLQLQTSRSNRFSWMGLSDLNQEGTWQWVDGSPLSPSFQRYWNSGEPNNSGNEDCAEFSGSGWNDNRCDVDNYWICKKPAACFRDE

[7] = Displacement of biotinylated-TM PAA from Escherichia coli FimH expressed in Escherichia coli HM125 after 3 hrs by colorimetry
Escherichia coli [8] = experiment: Displacement of biotinylated-TM PAA from Escherichia coli FimH expressed in Escherichia coli HM125 at 1 mM after 3 hrs by colorimetry; method in brief: as §1
[9] = target: T6, Macrophage mannose receptor 1 (Homo sapiens) (UniProt P22897); experiment: Displacement of biotinylated-TM PAA from human MMR at 1 mM after 3 hrs by colorimetry; method in brief: as §1
T6 sequence (whole entry): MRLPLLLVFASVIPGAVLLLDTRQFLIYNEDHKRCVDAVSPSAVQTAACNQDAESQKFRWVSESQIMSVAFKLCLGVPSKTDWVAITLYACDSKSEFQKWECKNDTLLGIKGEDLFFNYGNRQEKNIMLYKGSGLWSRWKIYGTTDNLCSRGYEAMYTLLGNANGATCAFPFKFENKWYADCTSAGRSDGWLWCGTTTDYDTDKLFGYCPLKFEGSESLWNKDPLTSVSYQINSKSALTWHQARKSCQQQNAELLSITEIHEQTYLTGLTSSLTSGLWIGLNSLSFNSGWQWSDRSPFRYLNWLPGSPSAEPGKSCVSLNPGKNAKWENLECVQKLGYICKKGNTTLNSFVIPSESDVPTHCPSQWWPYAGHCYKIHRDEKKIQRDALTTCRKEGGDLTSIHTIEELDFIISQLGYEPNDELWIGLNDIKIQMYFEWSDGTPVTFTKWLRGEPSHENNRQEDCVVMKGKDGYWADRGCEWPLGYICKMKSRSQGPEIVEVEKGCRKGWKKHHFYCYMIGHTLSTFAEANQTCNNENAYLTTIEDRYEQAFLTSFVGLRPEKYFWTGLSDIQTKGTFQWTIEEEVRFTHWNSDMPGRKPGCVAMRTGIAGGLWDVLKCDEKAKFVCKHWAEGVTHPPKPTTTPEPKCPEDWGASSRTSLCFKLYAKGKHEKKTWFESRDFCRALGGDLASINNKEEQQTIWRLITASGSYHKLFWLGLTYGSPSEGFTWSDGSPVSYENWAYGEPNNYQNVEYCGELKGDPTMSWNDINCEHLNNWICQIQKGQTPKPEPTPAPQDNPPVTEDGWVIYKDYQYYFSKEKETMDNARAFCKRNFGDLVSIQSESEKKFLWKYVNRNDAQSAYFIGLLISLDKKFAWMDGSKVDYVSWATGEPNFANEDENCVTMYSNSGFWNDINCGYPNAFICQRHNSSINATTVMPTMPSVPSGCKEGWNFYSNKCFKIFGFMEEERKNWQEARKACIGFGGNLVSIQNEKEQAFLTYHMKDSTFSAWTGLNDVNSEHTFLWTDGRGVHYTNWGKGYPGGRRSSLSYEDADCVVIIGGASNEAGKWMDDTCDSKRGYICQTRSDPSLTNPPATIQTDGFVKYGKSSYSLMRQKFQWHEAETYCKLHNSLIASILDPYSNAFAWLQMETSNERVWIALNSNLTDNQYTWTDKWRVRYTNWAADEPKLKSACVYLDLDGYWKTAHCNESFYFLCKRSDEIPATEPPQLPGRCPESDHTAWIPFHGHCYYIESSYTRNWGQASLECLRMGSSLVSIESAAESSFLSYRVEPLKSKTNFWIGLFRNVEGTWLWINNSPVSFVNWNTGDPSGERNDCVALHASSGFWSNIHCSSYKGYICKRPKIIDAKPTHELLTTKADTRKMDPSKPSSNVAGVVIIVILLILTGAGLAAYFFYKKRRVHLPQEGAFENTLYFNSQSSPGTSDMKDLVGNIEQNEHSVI

[10] = Cmax in mouse; assay type: ADME, organism-based; settings: in vivo
[11] = target: T7, C-type lectin domain family 4 member K (Homo sapiens, UniProt Q9UJ71); experiment: Displacement of biotinylated-TM PAA from human langerin at 1 mM after 3 hrs by colorimetry; method in brief: as §1
T7 sequence (Q9UJ71 whole entry, the tested form may be a part): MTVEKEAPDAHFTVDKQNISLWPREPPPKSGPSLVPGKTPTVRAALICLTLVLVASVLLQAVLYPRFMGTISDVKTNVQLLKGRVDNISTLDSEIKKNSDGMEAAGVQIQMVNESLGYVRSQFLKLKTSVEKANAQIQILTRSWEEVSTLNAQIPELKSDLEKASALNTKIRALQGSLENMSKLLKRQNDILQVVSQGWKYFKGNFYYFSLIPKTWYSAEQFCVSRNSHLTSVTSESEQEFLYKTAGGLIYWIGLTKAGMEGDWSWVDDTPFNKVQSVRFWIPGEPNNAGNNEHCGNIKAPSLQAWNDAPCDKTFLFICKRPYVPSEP

[12] = target: T7, C-type lectin domain family 4 member K; experiment: Displacement of biotinylated-TM PAA from human langerin after 3 hrs by colorimetry
[13] = target: T8, Macrophage mannose receptor 1 (Homo sapiens, UniProt P22897); experiment: Displacement of biotinylated-TM PAA from human MMR after 3 hrs by colorimetry
T8 sequence (P22897 whole entry): T6 sequence (whole entry)

[14] = target: T9, C-type lectin domain family 4 member C (Homo sapiens, UniProt Q8WTT0); experiment: Displacement of biotinylated-TM PAA from human DLEC after 3 hrs by colorimetry
T9 sequence (Q8WTT0 whole entry): T3 sequence (whole entry)

[15] = target: T1, C-type lectin domain family 6 member A (Homo sapiens); experiment: Displacement of biotinylated-TM PAA from human Dectin-2 at 50 mM after 3 hrs by colorimetry
Method in brief: (§2)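 α-D-mannose served as the positive control at 50 mM final, mixed with streptavidin-HRP-TM-PAA and applied to lectin-coated wells. Wells were coated overnight at 4 °C in HEPES/NaCl/10 mM CaCl2 at pH 7.4 and blocked with BSA. Incubation was 3 h at 25 °C, followed by four washes and ABTS development for 4 min, stopped with oxalic acid, OD 415 nm. Binding is expressed as % of the antagonist-free signal after subtracting the polymer-free background.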

Escherichia coli [16] = experiment: Displacement of biotinylated-TM PAA from Escherichia coli FimH expressed in Escherichia coli HM125 at 50 mM after 3 hrs by colorimetry; method in brief: as §2
[17] = target: T2, Pulmonary surfactant-associated protein D (Homo sapiens); experiment: Displacement of biotinylated-TM PAA from human SP-D at 50 mM after 3 hrs by colorimetry; method in brief: as §2
[18] = target: T5, C-type lectin domain family 4 member M (Homo sapiens); experiment: Displacement of biotinylated-TM PAA from human DC-SIGNR at 50 mM after 3 hrs by colorimetry; method in brief: as §2
[19] = target: T3, C-type lectin domain family 4 member C (Homo sapiens); experiment: Displacement of biotinylated-TM PAA from human DLEC at 50 mM after 3 hrs by colorimetry; method in brief: as §2
[20] = target: Mannose-binding protein C (Homo sapiens) (UniProt P11226); experiment: Displacement of biotinylated-TM PAA from human MBP at 50 mM after 3 hrs by colorimetry; method in brief: as §2
[21] = target: T6, Macrophage mannose receptor 1 (Homo sapiens); experiment: Displacement of biotinylated-TM PAA from human MMR at 50 mM after 3 hrs by colorimetry; method in brief: as §2
[22] = target: T4, CD209 antigen (Homo sapiens); experiment: Displacement of biotinylated-TM PAA from human DC-SIGN at 50 mM after 3 hrs by colorimetry; method in brief: as §2
[23] = target: T7, C-type lectin domain family 4 member K; experiment: Displacement of biotinylated-TM PAA from human langerin at 50 mM after 3 hrs by colorimetry; method in brief: as §2

Chain of Mannose-binding protein C (Homo sapiens) (P11226 whole entry): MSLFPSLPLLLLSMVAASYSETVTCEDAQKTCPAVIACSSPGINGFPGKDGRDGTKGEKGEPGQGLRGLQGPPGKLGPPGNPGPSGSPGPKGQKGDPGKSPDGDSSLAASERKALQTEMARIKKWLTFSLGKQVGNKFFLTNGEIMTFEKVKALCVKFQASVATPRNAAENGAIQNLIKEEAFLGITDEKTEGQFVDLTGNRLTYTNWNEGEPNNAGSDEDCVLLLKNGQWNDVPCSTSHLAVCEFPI

| inhibition [1] | inhibition [2] | inhibition [3] | inhibition [4] | inhibition [5] | inhibition [6] | IC50 [7] [µM] | inhibition (Escherichia coli [8]) | inhibition [9] | Cmax [10] [µM] | inhibition [11] | IC50 [13] [µM] | Structure (SMILES) | also measured |
| --- | --- | --- | --- | --- | --- | --- | --- | --- | --- | --- | --- | --- | --- |
| inactive | inactive | inactive | inactive | inactive | inactive | 0.065 | Active | inactive | 144 | inactive |  | CCCCCCCO[C@H]1O[C@H](CO)[C@@H](O)[C@H](O)[C@@H]1O |  |
| inactive | inactive | inactive | inactive | inactive | inactive |  | Active | 54% | 97 | 63% | 1000 | O=C(O)c1ccc(-c2ccc(O[C@H]3O[C@H](CO)[C@@H](O)[C@H](O)[C@@H]3O)c(Cl)c2)cc1 | IC50 [12]: 1000 µM |
| inactive | inactive | inactive | 50% | inactive | inactive | 0.017 | Active | inactive | 80 | inactive |  | O=C(O)c1ccc(-c2ccc(O[C@H]3O[C@H](CO)[C@@H](O)[C@H](O)[C@@H]3O)cc2)cc1 | IC50 [14]: 1000 µM |
| inactive | inactive | inactive | inactive | inactive | inactive | 0.02 | Active | 58% |  | inactive | 1000 | O=C(O)c1ccc2c(ccn2-c2ccc(O[C@H]3O[C@H](CO)[C@@H](O)[C@H](O)[C@@H]3O)c(Cl)c2)c1 |  |
|  |  |  |  |  |  |  |  |  |  |  |  | OC[C@H]1OC(O)[C@@H](O)[C@@H](O)[C@@H]1O (stereo not given in full) | inhibition [15]: > 90%; inhibition (Escherichia coli [16]): > 90%; inhibition [17]: > 90%; inhibition [18]: > 90%; inhibition [19]: > 90%; inhibition [20]: > 90%; inhibition [21]: > 90%; inhibition [22]: > 90%; inhibition [23]: > 90% |
| inactive | inactive | inactive | inactive | inactive | inactive | 0.031 | Active | inactive |  | inactive |  | CN1CCN(c2c(Nc3ccc(O[C@H]4O[C@H](CO)[C@@H](O)[C@H](O)[C@@H]4O)c(Cl)c3)c(=O)c2=O)CC1 |  |
